# Reference: ChEMBL document CHEMBL4138127, “Synthesis and evaluation of new pyridyl/pyrazinyl thiourea derivatives: Neuroprotection against amyloid-β-induced toxicity” (Eur J Med Chem, 2017)
# Assays:
# Mus musculus [1] = organism: Mus musculus; assay: Inhibition of amyloid beta (1 to 42)-induced mPTP opening in mouse HT22 cells assessed as reduction in mitochondrial membrane potential loss by measuring green to red fluorescence ratio at 5 uM preincubated for 10 mins followed by amyloid beta (1 to 42) addition measured every 1 hr for 3 hrs by JC1 staining based fluorescence assay relative to control; type: cell-based
# Method in brief: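 HT-22 cells were seeded at 30,000 per well the day before and loaded with JC-1 (7.5 µM final) in phenol red-free Opti-MEM for 1 h 15 min at 37 °C, then PBS-washed. Compound solution (5 µM in Opti-MEM) was added for 10 min at 37 °C, followed by Aβ1-42 solution (5 µM). Red (ex/em 530/580) and green (485/530) fluorescence were read hourly for 3 h. Green/red ratio change was normalized to vehicle control as 100%.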
# Mus musculus [2] = organism: Mus musculus; assay: Inhibition of mPTP opening in mouse HT22 cells assessed as protection against amyloid beta (1 to 42)-induced toxicity by measuring cell viability at 5 uM preincubated for 10 mins followed by amyloid beta (1 to 42) addition measured after 24 hrs by MTT assay (reference value: 50 to 70%); type: cell-based
# Method in brief: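 HT-22 cells were seeded at 5000 per well the day before. Compound was added as a 10 µM solution for 10 min at 37 °C, then an equal volume of 10 µM Aβ1-42 was added, and cells were incubated 24 h at 37 °C. The table footnote states 5 µM of each. Viability was read by MTT (2 h, acidic Triton/isopropanol solubilization, A570). Protection was scaled to vehicle + Aβ as 0% and vehicle alone as 100%.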
# ATP synthase = assay: Inhibition of ATP synthase in mouse HT22 cells assessed as ATP production at 5 uM after 7 hrs by luciferase based assay relative to control; type: cell-based; design: scale not given: the % may be the effect or the level left; conditions: read-out: Activity
# Method in brief: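 HT-22 cells were seeded at 10,000 per well one day before, then given 5 µM compound for 7 h at 37 °C. After PBS washes, cells were lysed in 1% Triton X-100 in TBST. Protein was measured by BCA, and equal lysate amounts were assayed for ATP with a luciferase-based kit. Vehicle control was subtracted and percent inhibition was calculated relative to vehicle control ATP.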
# [3] = Cytotoxicity against mouse HT22 cells assessed as cell viability at 5 uM after 24 hrs by MTT assay relative to control; type: cell-based, HT-22; conditions: read-out: Activity
# Method in brief: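 HT-22 mouse hippocampal cells were grown in DMEM with 10% FBS and penicillin/streptomycin at 37 °C under 5% CO2, seeded at 5000 per well and exposed to 5 µM compound for 24 h at 37 °C. MTT was added for 2 h, then formazan was dissolved in 10% Triton X-100/isopropanol/0.1 M HCl for 1 h at room temperature. A570 was read and vehicle control OD subtracted to give viability.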
SMILES,Ratio (Mus musculus [1]) [%],Activity (Mus musculus [2]) [%],"activity at 7 h, 5 µM (ATP synthase) [%]","viability at 24 h, 5 µM [3] [%]"
CCNC(=S)Nc1ncccc1OCc1ccccc1,66.8,–,–,–
S=C(NCc1ccccc1)Nc1ncccc1OCc1ccccc1,75.3,–,–,–
CC(C)NC(=S)Nc1ncccc1OCc1cccc(F)c1,86,–,–,–
S=C(Nc1ncccc1OCc1ccccc1Cl)Nc1cccc2ccccc12,17.5,9.5,100,89.3
S=C(Nc1cccc(Cl)c1)Nc1nccnc1OCc1ccccc1Cl,30.8,29.6,98,114
CC(C)(C)NC(=S)Nc1ncccc1OCc1cccc(Cl)c1,112,–,–,–
CC(C)(C)NC(=S)Nc1ncccc1OCc1cccc(F)c1,123,–,–,–
S=C(Nc1cccc(Cl)c1)Nc1ncccc1OCc1cccc(Cl)c1,38,51.8,104,98.3
Cc1ccc(NC(=S)Nc2ncccc2OCc2cccc(Cl)c2)cc1,26,22.8,94.5,96.2
CC(C)(C)NC(=S)Nc1nccnc1OCc1cccc(F)c1,28.1,13.2,99.7,101
CC(C)NC(=S)Nc1ncccc1OCc1ccccc1Cl,31.7,-6.7,93.7,99.3
Cc1ccc(NC(=S)Nc2nccnc2OCc2cccc(F)c2)cc1,4.6,69.3,102,96.4
CC(C)NC(=S)Nc1nccnc1OCc1cccc(F)c1,43.1,–,–,–
S=C(Nc1ncccc1OCc1cccc(Cl)c1)Nc1cccc2ccccc12,26,18.6,107,123
S=C(Nc1cccc(Cl)c1)Nc1ncccc1OCc1ccccc1Cl,14.2,22.7,103,116
CC(C)NC(=S)Nc1ncccc1OCc1ccccc1,45.2,–,–,–
S=C(NCc1ccccc1)Nc1nccnc1OCc1ccccc1Cl,5.3,3.8,85.1,105
Cc1ccc(NC(=S)Nc2ncccc2OCc2ccccc2)cc1,23.3,–,66,–
Cc1ccc(NC(=S)Nc2ncccc2OCc2ccccc2Cl)cc1,13,6.6,102,93.5
S=C(Nc1ncccc1OCc1ccccc1)Nc1cccc2ccccc12,17.1,–,65,–
S=C(Nc1cccc(Cl)c1)Nc1ncccc1OCc1ccccc1,25.3,–,68,–
CCNC(=S)Nc1ncccc1OCc1ccccc1Cl,94.1,–,–,–
CCNC(=S)Nc1ncccc1OCc1cccc(F)c1,88.7,–,–,–
CC(C)(C)NC(=S)Nc1ncccc1OCc1ccccc1,91,–,–,–
Fc1cccc(COc2cccnc2NC(=S)Nc2cccc3ccccc23)c1,16.7,48.2,100,102
NC(=O)CN1CCCC1=O [PIRACETAM],–,29,88,–
CC(C)NC(=S)Nc1nccnc1OCc1ccccc1Cl,56.3,–,–,–
